Experimental data published in ChEMBL document CHEMBL1152541, “Staurosporine tethered peptide ligands that target cAMP-dependent protein kinase (PKA): optimization and selectivity profiling” (Bioorg Med Chem, 2009).
*1 amine or outer side, *2 acyl side, *3 side chain or, on linkers, in order; H or OH if unused. Where a SMILES comes first, the peptide text is derived from it. Bridges are numbered along the chain shown (N, C = ends). [ ]: non-standard residue; d: D form. The star is where a group is joined. Staurosporine = CO[C@@H]1[C@H](N(C)*)C[C@H]2O[C@]1(C)n1c3ccccc3c3c4c(c5c6ccccc6n2c5c31)C(=O)NC4; Suc = O=C(CCC(=O)[*:2])[*:1]; Dap = NC[C@H](N)C(=O)O; βAla = NCCC(=O)O

Tests used:
[1] = molecular target: Dual specificity mitogen-activated protein kinase kinase 2 (Homo sapiens) (UniProt P36507); assay: Binding affinity to human MEK2 at 500 nM by cell-based competition binding assay relative to control in presence of DTT
Chain of Dual specificity mitogen-activated protein kinase kinase 2 (Homo sapiens) (P36507 whole entry): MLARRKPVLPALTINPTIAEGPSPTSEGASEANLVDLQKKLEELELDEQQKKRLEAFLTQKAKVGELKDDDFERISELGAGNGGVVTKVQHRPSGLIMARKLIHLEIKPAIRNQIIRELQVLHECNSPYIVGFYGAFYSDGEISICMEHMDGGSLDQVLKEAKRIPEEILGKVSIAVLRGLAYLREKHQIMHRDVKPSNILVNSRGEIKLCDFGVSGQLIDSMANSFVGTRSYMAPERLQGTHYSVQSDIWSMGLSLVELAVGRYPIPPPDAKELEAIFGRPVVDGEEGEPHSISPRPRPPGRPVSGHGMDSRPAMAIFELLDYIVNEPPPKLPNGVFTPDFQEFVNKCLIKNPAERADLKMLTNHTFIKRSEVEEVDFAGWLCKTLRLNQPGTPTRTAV

[2] = molecular target: Vascular endothelial growth factor receptor 2 (Homo sapiens) (UniProt P35968); assay: Binding affinity to human VEGFR2 at 500 nM by cell-based competition binding assay relative to control in presence of DTT
[3] = molecular target: Casein kinase I isoform gamma-2 (Homo sapiens) (UniProt P78368); assay: Binding affinity to human CSNK1G2 at 500 nM by cell-based competition binding assay relative to control in presence of DTT
Chain of Casein kinase I isoform gamma-2 (Homo sapiens) (P78368 whole entry, looked up, canonical isoform): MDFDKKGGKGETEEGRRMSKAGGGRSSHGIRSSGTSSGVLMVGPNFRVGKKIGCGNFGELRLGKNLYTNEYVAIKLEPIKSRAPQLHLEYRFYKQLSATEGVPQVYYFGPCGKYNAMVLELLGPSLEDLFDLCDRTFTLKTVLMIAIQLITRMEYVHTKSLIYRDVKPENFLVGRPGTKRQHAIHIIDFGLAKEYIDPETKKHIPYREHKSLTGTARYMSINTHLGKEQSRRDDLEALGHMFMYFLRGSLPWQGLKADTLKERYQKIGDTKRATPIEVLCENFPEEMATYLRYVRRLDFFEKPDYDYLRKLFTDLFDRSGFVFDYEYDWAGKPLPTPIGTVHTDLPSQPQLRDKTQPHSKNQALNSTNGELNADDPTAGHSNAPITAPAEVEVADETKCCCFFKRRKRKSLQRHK
In short: (§1)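 Commercial (Ambit) competitive kinase-binding panel of 90 kinases measured the binding profile. Run under reducing conditions of 7.5 mM DTT. Binding is expressed relative to control.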

[4] = molecular target: Atypical kinase COQ8A, mitochondrial (Homo sapiens) (UniProt Q8NI60); assay: Binding affinity to human ADCK3 at 500 nM by cell-based competition binding assay relative to control in presence of DTT
Chain of Atypical kinase COQ8A, mitochondrial (Homo sapiens) (Q8NI60 163-647 limits assumed): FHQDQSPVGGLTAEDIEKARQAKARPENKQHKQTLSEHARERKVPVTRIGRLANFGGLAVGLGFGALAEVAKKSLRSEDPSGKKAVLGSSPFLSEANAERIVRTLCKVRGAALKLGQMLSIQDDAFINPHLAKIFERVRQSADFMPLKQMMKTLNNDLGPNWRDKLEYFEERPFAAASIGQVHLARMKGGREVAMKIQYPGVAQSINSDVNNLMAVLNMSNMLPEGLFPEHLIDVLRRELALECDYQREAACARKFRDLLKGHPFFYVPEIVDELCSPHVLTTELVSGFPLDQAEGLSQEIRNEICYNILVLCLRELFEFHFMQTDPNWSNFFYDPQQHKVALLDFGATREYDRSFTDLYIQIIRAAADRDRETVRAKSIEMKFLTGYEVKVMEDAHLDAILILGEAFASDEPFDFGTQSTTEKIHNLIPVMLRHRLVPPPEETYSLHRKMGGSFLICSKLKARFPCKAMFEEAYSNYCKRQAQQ
In short: (§2)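 Kinase binding profiling ran on a commercial (Ambit) competitive binding screen against a panel of 90 kinases. The screen used reducing conditions with 7.5 mM DTT. To withstand the DTT, the bivalent ligand was tested as its amide isostere, with the disulfide replaced. A staurosporine derivative carrying a 3 β-alanine linker was run as the reference compound.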

[5] = molecular target: Fibroblast growth factor receptor 3 (Homo sapiens) (UniProt P22607); assay: Binding affinity to human FGFR3 at 500 nM by cell-based competition binding assay relative to control in presence of DTT; in short: as §1
Chain of Fibroblast growth factor receptor 3 (Homo sapiens) (P22607 23-806 limits assumed): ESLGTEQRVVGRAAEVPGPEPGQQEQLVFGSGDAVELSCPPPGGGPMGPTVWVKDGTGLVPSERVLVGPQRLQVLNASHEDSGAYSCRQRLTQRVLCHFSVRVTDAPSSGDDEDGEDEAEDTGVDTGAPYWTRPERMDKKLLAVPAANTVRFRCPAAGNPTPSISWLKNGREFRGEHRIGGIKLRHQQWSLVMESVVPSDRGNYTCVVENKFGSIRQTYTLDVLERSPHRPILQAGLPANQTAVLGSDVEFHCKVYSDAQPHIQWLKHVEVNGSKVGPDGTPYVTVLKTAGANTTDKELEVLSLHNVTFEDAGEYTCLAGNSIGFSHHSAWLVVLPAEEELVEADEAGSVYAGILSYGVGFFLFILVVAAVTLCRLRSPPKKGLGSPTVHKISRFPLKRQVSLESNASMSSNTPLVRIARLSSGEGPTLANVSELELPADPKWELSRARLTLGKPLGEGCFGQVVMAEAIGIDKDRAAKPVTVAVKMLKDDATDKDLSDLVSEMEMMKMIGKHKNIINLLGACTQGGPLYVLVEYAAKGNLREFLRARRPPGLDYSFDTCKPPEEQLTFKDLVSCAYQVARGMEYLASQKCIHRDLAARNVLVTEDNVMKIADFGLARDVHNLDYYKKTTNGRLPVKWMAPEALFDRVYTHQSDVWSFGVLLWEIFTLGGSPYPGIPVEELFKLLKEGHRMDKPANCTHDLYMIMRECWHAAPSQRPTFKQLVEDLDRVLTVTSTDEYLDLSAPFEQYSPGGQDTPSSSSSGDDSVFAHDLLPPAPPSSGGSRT

[6] = molecular target: T1, Serine/threonine-protein kinase DCLK1 (Homo sapiens) (UniProt O15075); assay: Binding affinity to human DCAMKL1 at 500 nM by cell-based competition binding assay relative to control in presence of DTT; in short: as §1
T1 sequence (whole entry): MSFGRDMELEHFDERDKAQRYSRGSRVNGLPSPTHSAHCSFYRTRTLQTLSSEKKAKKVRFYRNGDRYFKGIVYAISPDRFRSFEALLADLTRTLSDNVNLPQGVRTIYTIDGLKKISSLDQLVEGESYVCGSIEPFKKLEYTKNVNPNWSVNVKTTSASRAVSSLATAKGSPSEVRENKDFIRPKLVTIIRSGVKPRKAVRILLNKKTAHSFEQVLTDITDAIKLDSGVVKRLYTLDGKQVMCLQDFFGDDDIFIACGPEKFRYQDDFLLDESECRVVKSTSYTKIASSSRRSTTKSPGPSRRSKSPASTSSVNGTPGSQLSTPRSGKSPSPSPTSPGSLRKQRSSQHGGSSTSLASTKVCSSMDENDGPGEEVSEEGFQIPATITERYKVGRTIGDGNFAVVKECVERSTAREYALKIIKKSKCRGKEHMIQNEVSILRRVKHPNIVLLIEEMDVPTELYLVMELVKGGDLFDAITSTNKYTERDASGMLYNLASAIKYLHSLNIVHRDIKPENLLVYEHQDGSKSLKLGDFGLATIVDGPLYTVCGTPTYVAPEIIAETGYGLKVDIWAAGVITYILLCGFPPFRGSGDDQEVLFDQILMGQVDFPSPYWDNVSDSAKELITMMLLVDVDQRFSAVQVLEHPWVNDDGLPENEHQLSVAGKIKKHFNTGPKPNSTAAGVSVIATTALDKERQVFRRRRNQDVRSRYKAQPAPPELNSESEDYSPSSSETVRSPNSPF

[7] = molecular target: T2, Protein kinase C epsilon type (Homo sapiens) (UniProt Q02156); assay: Binding affinity to human PRKCepsilon at 500 nM by cell-based competition binding assay relative to control in presence of DTT
T2 sequence (whole entry): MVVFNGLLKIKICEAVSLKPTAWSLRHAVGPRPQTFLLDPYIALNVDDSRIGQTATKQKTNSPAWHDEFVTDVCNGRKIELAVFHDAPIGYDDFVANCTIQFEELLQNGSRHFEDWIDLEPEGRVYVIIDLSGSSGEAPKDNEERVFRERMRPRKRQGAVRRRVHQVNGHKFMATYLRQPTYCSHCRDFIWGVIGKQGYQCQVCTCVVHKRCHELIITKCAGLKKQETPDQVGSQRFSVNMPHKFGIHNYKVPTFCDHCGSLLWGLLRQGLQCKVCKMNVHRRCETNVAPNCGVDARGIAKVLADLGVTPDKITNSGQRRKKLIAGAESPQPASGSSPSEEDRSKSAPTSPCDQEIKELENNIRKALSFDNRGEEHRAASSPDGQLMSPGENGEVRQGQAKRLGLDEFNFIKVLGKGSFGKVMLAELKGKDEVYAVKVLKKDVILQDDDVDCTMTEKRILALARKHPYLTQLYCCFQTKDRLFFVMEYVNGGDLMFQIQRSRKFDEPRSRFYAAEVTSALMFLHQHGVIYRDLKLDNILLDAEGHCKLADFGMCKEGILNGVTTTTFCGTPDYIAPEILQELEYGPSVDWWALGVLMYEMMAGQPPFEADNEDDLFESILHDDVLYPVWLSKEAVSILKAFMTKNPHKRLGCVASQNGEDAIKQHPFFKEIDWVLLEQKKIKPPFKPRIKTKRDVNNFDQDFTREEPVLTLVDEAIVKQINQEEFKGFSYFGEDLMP

[8] = molecular target: Focal adhesion kinase 1 (Homo sapiens) (UniProt Q05397); assay: Binding affinity to human PTK2 at 500 nM by cell-based competition binding assay relative to control in presence of DTT
Chain of Focal adhesion kinase 1 (Homo sapiens) (Q05397 2-1052 limits assumed): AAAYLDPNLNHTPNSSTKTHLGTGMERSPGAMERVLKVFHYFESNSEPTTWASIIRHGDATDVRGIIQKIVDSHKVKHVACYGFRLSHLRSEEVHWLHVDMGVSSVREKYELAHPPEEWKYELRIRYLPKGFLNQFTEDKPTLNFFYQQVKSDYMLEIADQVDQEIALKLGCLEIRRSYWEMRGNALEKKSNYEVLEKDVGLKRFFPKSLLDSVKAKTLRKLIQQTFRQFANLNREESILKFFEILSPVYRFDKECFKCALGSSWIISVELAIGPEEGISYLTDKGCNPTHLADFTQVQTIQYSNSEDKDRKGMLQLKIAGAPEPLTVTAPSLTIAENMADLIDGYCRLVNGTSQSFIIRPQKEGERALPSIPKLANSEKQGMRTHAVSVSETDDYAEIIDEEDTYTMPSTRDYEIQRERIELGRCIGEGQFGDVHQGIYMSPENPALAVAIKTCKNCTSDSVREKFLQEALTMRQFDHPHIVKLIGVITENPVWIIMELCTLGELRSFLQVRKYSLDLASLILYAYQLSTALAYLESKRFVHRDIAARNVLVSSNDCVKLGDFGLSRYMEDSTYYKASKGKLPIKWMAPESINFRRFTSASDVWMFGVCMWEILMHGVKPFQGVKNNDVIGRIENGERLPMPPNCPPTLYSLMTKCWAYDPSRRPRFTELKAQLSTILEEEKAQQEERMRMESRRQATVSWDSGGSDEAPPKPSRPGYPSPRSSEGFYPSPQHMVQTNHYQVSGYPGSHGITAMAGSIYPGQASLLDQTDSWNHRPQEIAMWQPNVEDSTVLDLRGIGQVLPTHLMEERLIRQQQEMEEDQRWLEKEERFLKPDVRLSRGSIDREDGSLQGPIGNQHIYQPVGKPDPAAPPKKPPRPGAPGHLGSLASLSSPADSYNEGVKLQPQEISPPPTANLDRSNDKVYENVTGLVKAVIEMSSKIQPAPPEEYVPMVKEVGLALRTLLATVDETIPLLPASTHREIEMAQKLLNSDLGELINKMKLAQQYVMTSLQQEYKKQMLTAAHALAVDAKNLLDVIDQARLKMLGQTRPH

[9] = molecular target: T1, Serine/threonine-protein kinase DCLK1 (Homo sapiens); assay: Binding affinity to human DCAMKL1 at 200 nM by cell-based competition binding assay relative to control in presence of DTT; in short: as §1
[10] = system: Mast/stem cell growth factor receptor Kit (Homo sapiens), P10721 [D816V]; assay: Binding affinity to human KIT D816V mutant at 50 nM by cell-based competition binding assay relative to control in presence of DTT
Chain of Mast/stem cell growth factor receptor Kit (Homo sapiens), P10721 [D816V] (P10721 whole entry D816V): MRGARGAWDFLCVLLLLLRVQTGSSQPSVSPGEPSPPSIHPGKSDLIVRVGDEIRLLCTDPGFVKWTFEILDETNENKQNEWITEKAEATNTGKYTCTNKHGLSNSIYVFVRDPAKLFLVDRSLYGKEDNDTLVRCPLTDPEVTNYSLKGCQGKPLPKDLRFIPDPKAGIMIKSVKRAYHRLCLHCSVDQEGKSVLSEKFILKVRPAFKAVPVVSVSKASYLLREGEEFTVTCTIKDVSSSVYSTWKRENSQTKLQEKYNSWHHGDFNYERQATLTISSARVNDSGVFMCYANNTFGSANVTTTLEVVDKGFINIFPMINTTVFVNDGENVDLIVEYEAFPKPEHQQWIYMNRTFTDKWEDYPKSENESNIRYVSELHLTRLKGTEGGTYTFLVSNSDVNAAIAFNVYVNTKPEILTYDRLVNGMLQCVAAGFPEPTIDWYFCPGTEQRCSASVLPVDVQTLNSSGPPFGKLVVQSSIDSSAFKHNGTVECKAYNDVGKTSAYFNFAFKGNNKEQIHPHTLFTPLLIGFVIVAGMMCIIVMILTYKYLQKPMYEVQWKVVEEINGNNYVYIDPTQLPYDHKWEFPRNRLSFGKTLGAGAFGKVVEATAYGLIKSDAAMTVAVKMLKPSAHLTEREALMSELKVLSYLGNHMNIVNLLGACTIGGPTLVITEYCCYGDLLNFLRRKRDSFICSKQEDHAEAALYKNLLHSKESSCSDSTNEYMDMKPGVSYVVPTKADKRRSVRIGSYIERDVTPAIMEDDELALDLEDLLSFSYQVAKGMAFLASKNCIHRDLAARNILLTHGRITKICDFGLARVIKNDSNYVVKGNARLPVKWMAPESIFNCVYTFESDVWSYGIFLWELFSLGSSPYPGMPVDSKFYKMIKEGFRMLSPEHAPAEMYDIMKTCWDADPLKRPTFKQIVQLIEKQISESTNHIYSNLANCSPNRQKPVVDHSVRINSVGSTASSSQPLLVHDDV
In short: (§3)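 Competition binding screen (Ambit) across a panel of 90 kinases, scoring test ligand displacement of each kinase's binding relative to control. The screen ran under reducing conditions with 7.5 mM DTT.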

[11] = system: Mast/stem cell growth factor receptor Kit (Homo sapiens), P10721 [V559D,T670I]; assay: Binding affinity to human KIT V559D,T670I mutant at 50 nM by cell-based competition binding assay relative to control in presence of DTT; in short: as §3
Chain of Mast/stem cell growth factor receptor Kit (Homo sapiens), P10721 [V559D,T670I] (P10721 whole entry V559D/T670I): as the sequence (P10721 whole entry D816V) above, with V559D, T670I, V816D counted along it

[12] = molecular target: Focal adhesion kinase 1 (Homo sapiens) (UniProt Q05397); assay: Binding affinity to human PTK2 at 50 nM by cell-based competition binding assay relative to control in presence of DTT
[13] = molecular target: Phosphatidylinositol 4,5-bisphosphate 3-kinase catalytic subunit gamma isoform (Homo sapiens) (UniProt P48736); assay: Binding affinity to human PIK3Cgamma at 50 nM by cell-based competition binding assay relative to control in presence of DTT
[14] = molecular target: Cyclin-dependent kinase 7 (Homo sapiens) (UniProt P50613); assay: Binding affinity to human CDK7 at 50 nM by cell-based competition binding assay relative to control in presence of DTT; in short: as §2
Chain of Cyclin-dependent kinase 7 (Homo sapiens) (P50613 whole entry): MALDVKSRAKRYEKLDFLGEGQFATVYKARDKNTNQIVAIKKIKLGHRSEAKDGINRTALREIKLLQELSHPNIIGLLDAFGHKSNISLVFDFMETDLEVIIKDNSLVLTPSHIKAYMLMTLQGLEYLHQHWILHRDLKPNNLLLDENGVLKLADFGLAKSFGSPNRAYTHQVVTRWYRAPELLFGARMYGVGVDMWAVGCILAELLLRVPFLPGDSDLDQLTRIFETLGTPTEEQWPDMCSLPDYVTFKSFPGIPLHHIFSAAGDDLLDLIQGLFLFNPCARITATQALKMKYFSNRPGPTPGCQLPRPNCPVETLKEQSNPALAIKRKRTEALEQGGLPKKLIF

[15] = molecular target: MAP kinase-activated protein kinase 2 (Homo sapiens) (UniProt P49137); assay: Binding affinity to human MAPKAPK2 at 50 nM by cell-based competition binding assay relative to control in presence of DTT; in short: as §3
Chain of MAP kinase-activated protein kinase 2 (Homo sapiens) (P49137 whole entry, looked up): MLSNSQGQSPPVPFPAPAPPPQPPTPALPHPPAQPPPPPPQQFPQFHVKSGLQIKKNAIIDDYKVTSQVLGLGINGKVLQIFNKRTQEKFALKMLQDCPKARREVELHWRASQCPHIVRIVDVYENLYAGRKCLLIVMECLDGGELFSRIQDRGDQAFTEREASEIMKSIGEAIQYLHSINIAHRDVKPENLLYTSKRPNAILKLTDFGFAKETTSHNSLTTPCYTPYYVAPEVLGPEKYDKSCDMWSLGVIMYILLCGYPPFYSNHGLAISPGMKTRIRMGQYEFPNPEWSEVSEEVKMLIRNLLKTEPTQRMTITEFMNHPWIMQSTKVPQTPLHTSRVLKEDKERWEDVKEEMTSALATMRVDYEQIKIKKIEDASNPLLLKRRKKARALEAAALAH

`CO[C@@H]1[C@H](N(C)C(=O)CCC(=O)NCCC(=O)NCCC(=O)NCCC(N)=O)C[C@H]2O[C@]1(C)n1c3ccccc3c3c4c(c5c6ccccc6n2c5c31)C(=O)NC4` gave an Activity [1] of 86%, an Activity [2] of 36% and an Activity [3] of 99%. For the same compound, the Activity [4] was 91%, the Activity [5] was 43% and the Activity [6] was 100%. The Activity [7] was 0.6% and the Activity [8] was 65%.

With `CO[C@@H]1[C@H](N(C)C(=O)CCC(=O)NCCC(=O)NCCC(=O)NCCC(=O)NCCC(=O)NCCC(=O)NCCC(=O)NCCC(=O)N[C@H]2CSSC[C@@H](C(=O)NCC(N)=O)NC(=O)CNC(=O)[C@H](Cc3ccccc3)NC(=O)[C@H](C(C)C)NC(=O)[C@H](CCCNC(=N)N)NC(=O)[C@H](Cc3ccccc3)NC(=O)[C@H](C(C)C)NC2=O)C[C@H]2O[C@]1(C)n1c3ccccc3c3c4c(c5c6ccccc6n2c5c31)C(=O)NC4` ({Staurosporine-Suc-βAla-βAla-βAla-βAla-βAla-βAla-βAla}-CVFRVFGCG-NH2; disulfide 1-8) the Activity [9] was 100%.

`CO[C@@H]1[C@H](N(C)C(=O)CCC(=O)NCCC(=O)NCCC(=O)NCCC(=O)NCCC(=O)NCCC(=O)NCCC(=O)NCCC(=O)N[C@H]2CNC(=O)C[C@@H](C(N)=O)NC(=O)CNC(=O)[C@H](Cc3ccccc3)NC(=O)[C@H](C(C)C)NC(=O)[C@H](CCCNC(=N)N)NC(=O)[C@H](Cc3ccccc3)NC(=O)[C@H](C(C)C)NC2=O)C[C@H]2O[C@]1(C)n1c3ccccc3c3c4c(c5c6ccccc6n2c5c31)C(=O)NC4` ({Staurosporine-Suc-βAla-βAla-βAla-βAla-βAla-βAla-βAla}-[Dap]VFRVFGD-NH2; lactam 1-8) showed an Activity [10] of 6.5%, an Activity [11] of 59% and an Activity [12] of 100%. The Activity [13] was 91%, the Activity [14] was 98% and the Activity [15] was 100%.
